# Columns and labels:
# [1] = molecular target: 5-hydroxytryptamine receptor 4 (Cavia porcellus) (UniProt O70528); assay: Ability to displace [3H]GR-113808 from 5-hydroxytryptamine 4 receptor at concentration of 10e-8 M in guinea pig
# Procedure, shortened: (§1)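 Guinea pig striatal membranes (males, 220–224 g) in 50 mM HEPES pH 7.4, incubated in duplicate at 37 °C for 30 min with 0.6 nM [3H]GR 113808. Filtration on polyethylenimine-soaked GF/B filters. Nonspecific binding with 10 μM 5-HT. Screened as percent inhibition at 10⁻⁶ and 10⁻⁸ M; Ki derived for compounds giving over 40% inhibition at 10⁻⁸ M.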
# [2] = molecular target: 5-hydroxytryptamine receptor 4 (Cavia porcellus) (UniProt O70528); assay: Ability to displace [3H]GR-113808 from 5-hydroxytryptamine 4 receptor at concentration of 10e-6 M in guinea pig; procedure, shortened: as §1
# [3] = molecular target: 5-hydroxytryptamine receptor 4 (Cavia porcellus, UniProt O70528); assay: Ability to displace [3H]GR-113808 from 5-hydroxytryptamine 4 receptor; procedure, shortened: as §1
# Mus musculus [4] = assay: Antinociceptive activity in the mouse writhing test after intraperitoneal dose of 1 mg/kg; assay type: functional
# Procedure, shortened: (§2)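 Male OF1 mice (20–24 g), groups of eight. Compounds in saline given ip (10 mL/kg) 15 min before ip 0.6% aqueous acetic acid (10 mL/kg). Stretches per animal counted over 10 min, starting 10 min after acid. Stretch defined as back arching, pelvic rotation and hind limb extension. Data are mean ± SEM; ANOVA then Fisher PLSD.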
# Mus musculus [5] = assay: Antinociceptive activity in the mouse writhing test before administration of the compound; assay type: functional; procedure, shortened: as §2
# Mus musculus [6] = assay: Antinociceptive activity in the mouse writhing test after intraperitoneal dose of 0.01 mg/kg; assay type: functional; procedure, shortened: as §2
# Mus musculus [7] = assay: Antinociceptive activity in the mouse writhing test after intraperitoneal dose of 0.1 mg/kg; assay type: functional; procedure, shortened: as §2
# Mus musculus [8] = assay: Compound was tested at subtoxic dose of 25 mg/kg in mice; Symptoms are hyperactivity, irritability, stereotypy.; assay type: ADME, organism-based; parameters: dose 25 mg/kg; details: in vivo
# Mus musculus [9] = assay: Antinociceptive activity in the mouse writhing test after intraperitoneal dose of 5 mg/kg; assay type: functional; procedure, shortened: as §2
# Mus musculus [10] = assay: Antinociceptive activity in the mouse writhing test after intraperitoneal dose of 30 mg/kg; assay type: functional; procedure, shortened: as §2
# [11] = molecular target: 5-hydroxytryptamine receptor 4 (Mus musculus, UniProt P97288); assay: Ability to displace [3H]GR-113808 from mouse 5-hydroxytryptamine 4 receptor in COS7 cells; assay type: cell-based, COS-7
# Mus musculus [12] = assay: Compound was tested at toxic doses of 12.5-25-50 mg/kg in mice; Convulsions.; assay type: ADME, organism-based; details: in vivo
# [13] = molecular target: Histamine H1 receptor (Homo sapiens) (UniProt P35367); assay: Ability to displace [3H]mepyramine from histamine H1 receptor at concentration of 10e-7 M
# Mus musculus [14] = assay: Antinociceptive activity in the mouse writhing test after intraperitoneal dose of 1 mg/kg; p<0.01; assay type: functional; procedure, shortened: as §2
# [15] = molecular target: Histamine H2 receptor (Rattus norvegicus) (UniProt P25102); assay: Ability to displace [3H]tiotidine from histamine-H2 receptor at concentration of 10e-5 M
# [16] = molecular target: 5-hydroxytryptamine receptor 2C (Homo sapiens, UniProt P28335); assay: Ability to displace [3H]mesulergine from 5-hydroxytryptamine 2C receptor
# [17] = molecular target: Beta-2 adrenergic receptor (Homo sapiens) (UniProt P07550); assay: Ability to displace [3H]CGP-12177 from Beta-2 adrenergic receptor at concentration of 10e-7 M
# D(2) dopamine receptor = D(2) dopamine receptor (Homo sapiens, UniProt P14416); assay: Ability to displace [3H]YM-0915 from Dopamine receptor D2
# [18] = molecular target: 5-hydroxytryptamine receptor 2A (Homo sapiens, UniProt P28223); assay: Ability to displace [3H]-ketanserin from 5-hydroxytryptamine 2A receptor
# [19] = molecular target: Sodium-dependent dopamine transporter (Rattus norvegicus) (UniProt P23977); assay: Ability to recapture DA by displace [3H]GBR-12935 from dopamine transporter at concentration of 10e-7 M
# Mus musculus [20] = assay: Antinociceptive activity in the mouse writhing test after intraperitoneal dose of 0.1 mg/kg; p<0.05.; assay type: functional; procedure, shortened: as §2
# [21] = molecular target: 5-hydroxytryptamine receptor 6 (Homo sapiens) (UniProt P50406); assay: Ability to displace [125I]LSD […] from 5-hydroxytryptamine 6 receptor at concentration of 10e-6 M
# [22] = molecular target: Sodium-dependent dopamine transporter (Rattus norvegicus) (UniProt P23977); assay: Ability to recapture DA by displace [3H]GBR-12935 from dopamine transporter at concentration of 10e-5 M
# [23] = molecular target: Beta-2 adrenergic receptor (Homo sapiens) (UniProt P07550); assay: Ability to displace [3H]-CGP-12,177 from adrenergic Beta-2 adrenergic receptor at concentration of 10e-5 M
# [24] = Ability to recaprure NAD using [3H]nisoxetine at concentration of 10e-5 M
# [25] = molecular target: Sodium-dependent serotonin transporter (Homo sapiens) (UniProt P31645); assay: Ability to recapture 5-HT by displace [3H]paroxetine at serotonin transporter at concentration of 10e-7 M
# Vasopressin V2 receptor = Vasopressin V2 receptor (Sus scrofa, UniProt P32307); assay: Ability to displace [3H]AVP from Vasopressin V2 receptor
# Vasopressin V1b receptor = Vasopressin V1b receptor (Rattus norvegicus, UniProt P48974); assay: Ability to displace [3H]AVP from vasopressin V1 receptor
# [26] = molecular target: 5-hydroxytryptamine receptor 6 (Homo sapiens) (UniProt P50406); assay: Ability to displace [125I]LSD […] from 5-hydroxytryptamine 6 receptor at concentration of 10e-8 M
# [27] = molecular target: Histamine H1 receptor (Homo sapiens) (UniProt P35367); assay: Ability to displace [3H]-mepyramine from histamine H1 receptor at concentration of 10e-5 M
# [28] = molecular target: Histamine H2 receptor (Rattus norvegicus) (UniProt P25102); assay: Ability to displace [3H]tiotidine from histamine-H2 receptor at concentration of 10e-7 M
# [29] = molecular target: 5-hydroxytryptamine receptor 1A (Mus musculus, UniProt Q64264); assay: Ability to displace [3H]8-OH-DPAT from 5-hydroxytryptamine 1A receptor
# [30] = molecular target: 5-hydroxytryptamine receptor 7 (Homo sapiens) (UniProt P34969); assay: Ability to displace [125I]LSD […] from 5-hydroxytryptamine 7 receptor at concentration of 10e-6 M
# [31] = molecular target: 5-hydroxytryptamine receptor 7 (Homo sapiens) (UniProt P34969); assay: Ability to displace [125I]LSD […] from 5-hydroxytryptamine 7 receptor at concentration of 10e-8 M
# [32] = molecular target: Sodium-dependent serotonin transporter (Homo sapiens) (UniProt P31645); assay: Ability to recapture 5-HT by displacing [3H]paroxetine at serotonin transporter at concentration of 10e-5 M
# [33] = molecular target: Beta-1 adrenergic receptor (Homo sapiens) (UniProt P08588); assay: Ability to displace [3H]CGP-12177 from Beta-1 adrenergic receptor at concentration of 10e-5 M
# Mus musculus [34] = assay: Compound was tested at subtoxic doses of 12.5-25-50 mg/kg in mice; Symptoms are Hypoactivity,relaxation,Passivity.; assay type: ADME, organism-based; details: in vivo
# [35] = molecular target: Beta-1 adrenergic receptor (Homo sapiens) (UniProt P08588); assay: Ability to displace [3H]CGP-12177 from Beta-1 adrenergic receptor at concentration of 10e-7 M
# [36] = Ability to recaprure NAD using [3H]-nisoxatine at concentration of 10e-7 M
# [37] = molecular target: 5-hydroxytryptamine receptor 2B (Homo sapiens, UniProt P41595); assay: Ability to displace [3H]5-HT from 5-hydroxytryptamine 2B receptor
# [38] = Lethal dose of the compound; assay type: ADME
# Procedure, shortened: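 Male OF1 mice (20–24 g), in groups of four, received graded ip doses (12.5, 25, 50 mg/kg) in saline (10 mL/kg).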
# D(1A) dopamine receptor = D(1A) dopamine receptor (Mus musculus, UniProt Q61616); assay: Ability to displace [3H]SCH-23390 from Dopamine receptor D1
# Chain of 5-hydroxytryptamine receptor 4 (Cavia porcellus) (O70528 whole entry): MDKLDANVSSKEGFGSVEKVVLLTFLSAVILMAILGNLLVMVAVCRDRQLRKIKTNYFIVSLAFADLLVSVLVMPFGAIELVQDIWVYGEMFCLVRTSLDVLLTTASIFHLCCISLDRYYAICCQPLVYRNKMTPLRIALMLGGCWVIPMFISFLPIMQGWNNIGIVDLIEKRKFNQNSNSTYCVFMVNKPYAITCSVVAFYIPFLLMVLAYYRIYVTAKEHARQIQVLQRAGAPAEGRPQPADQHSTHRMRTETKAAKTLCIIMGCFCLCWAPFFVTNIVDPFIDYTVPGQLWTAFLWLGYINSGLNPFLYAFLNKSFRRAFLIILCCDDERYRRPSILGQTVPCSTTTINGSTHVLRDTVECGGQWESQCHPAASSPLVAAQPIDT
# Chain of 5-hydroxytryptamine receptor 4 (Cavia porcellus, UniProt O70528) (O70528 whole entry): as above
# Chain of 5-hydroxytryptamine receptor 6 (Homo sapiens) (P50406 whole entry): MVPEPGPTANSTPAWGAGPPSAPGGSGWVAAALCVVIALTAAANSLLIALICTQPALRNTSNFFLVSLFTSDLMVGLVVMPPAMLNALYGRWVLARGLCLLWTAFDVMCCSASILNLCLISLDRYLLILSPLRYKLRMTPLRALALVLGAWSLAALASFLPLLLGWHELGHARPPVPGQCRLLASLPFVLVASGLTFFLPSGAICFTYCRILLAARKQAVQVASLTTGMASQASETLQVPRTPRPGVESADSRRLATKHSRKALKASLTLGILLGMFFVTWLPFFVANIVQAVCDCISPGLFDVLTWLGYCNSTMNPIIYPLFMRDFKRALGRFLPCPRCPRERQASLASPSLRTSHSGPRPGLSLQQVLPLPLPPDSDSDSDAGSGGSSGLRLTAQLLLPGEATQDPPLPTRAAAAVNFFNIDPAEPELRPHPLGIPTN
# Chain of Beta-1 adrenergic receptor (Homo sapiens) (P08588 whole entry, looked up): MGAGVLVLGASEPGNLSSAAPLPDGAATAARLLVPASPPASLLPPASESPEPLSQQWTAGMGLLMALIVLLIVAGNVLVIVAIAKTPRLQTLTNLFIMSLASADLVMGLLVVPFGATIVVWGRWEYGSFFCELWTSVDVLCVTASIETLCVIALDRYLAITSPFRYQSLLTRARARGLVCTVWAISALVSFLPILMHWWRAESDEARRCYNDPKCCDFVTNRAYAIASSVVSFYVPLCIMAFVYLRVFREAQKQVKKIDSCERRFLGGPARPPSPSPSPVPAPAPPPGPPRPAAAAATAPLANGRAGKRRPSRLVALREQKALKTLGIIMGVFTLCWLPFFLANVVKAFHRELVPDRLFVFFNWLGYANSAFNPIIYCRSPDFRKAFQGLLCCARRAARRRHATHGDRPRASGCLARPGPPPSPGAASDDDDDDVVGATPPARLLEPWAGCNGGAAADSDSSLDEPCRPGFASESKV
# Chain of Sodium-dependent serotonin transporter (Homo sapiens) (P31645 whole entry, looked up): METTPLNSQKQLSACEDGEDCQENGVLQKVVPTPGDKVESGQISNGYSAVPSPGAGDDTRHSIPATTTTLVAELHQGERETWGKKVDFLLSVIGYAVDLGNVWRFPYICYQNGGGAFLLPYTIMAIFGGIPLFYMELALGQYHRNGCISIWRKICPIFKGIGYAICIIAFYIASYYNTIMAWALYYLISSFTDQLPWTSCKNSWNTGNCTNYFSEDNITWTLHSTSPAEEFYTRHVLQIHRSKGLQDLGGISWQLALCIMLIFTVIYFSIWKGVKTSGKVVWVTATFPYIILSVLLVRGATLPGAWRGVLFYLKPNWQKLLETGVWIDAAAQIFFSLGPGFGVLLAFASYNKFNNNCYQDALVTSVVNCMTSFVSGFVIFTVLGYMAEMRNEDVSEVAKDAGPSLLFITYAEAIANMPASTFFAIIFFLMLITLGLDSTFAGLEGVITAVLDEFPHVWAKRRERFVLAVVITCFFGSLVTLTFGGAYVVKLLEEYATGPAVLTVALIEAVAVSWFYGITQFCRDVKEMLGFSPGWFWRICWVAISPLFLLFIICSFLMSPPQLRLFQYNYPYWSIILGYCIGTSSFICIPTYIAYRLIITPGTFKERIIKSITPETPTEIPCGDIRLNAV
# Chain of Histamine H2 receptor (Rattus norvegicus) (P25102 whole entry): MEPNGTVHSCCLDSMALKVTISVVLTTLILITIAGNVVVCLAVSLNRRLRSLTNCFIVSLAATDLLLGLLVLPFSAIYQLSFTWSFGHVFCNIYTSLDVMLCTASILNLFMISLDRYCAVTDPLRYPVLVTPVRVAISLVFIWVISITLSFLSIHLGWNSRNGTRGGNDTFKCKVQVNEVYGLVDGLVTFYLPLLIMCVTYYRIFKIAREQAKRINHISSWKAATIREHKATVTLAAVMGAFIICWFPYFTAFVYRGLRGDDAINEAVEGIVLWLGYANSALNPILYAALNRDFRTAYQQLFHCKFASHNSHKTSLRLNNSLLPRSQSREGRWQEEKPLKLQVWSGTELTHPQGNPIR
# Chain of Histamine H1 receptor (Homo sapiens) (P35367 whole entry): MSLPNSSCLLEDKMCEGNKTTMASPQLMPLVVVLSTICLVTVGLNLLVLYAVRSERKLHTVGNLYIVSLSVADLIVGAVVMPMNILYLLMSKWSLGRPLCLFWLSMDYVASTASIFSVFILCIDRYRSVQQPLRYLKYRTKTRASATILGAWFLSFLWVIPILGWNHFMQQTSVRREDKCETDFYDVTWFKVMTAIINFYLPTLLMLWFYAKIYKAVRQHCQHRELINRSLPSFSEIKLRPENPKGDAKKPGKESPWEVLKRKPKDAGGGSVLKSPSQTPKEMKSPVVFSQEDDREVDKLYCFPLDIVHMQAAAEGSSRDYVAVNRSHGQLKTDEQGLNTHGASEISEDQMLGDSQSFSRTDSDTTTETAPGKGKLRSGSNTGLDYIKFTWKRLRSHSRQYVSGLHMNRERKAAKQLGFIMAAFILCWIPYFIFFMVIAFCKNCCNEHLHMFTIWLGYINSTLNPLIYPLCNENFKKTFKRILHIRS
# Chain of Beta-2 adrenergic receptor (Homo sapiens) (P07550 whole entry, looked up): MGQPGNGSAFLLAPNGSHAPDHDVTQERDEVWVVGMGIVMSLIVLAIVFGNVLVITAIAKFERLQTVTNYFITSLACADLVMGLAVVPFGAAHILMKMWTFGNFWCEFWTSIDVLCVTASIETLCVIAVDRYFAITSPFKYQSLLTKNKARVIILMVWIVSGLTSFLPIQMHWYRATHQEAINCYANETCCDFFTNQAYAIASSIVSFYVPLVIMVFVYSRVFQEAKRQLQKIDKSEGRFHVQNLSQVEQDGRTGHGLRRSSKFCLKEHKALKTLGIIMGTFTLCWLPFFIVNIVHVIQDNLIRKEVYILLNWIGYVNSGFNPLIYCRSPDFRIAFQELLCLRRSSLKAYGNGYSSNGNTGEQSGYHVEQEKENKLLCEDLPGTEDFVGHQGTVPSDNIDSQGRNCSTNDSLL
# Chain of 5-hydroxytryptamine receptor 7 (Homo sapiens) (P34969 whole entry): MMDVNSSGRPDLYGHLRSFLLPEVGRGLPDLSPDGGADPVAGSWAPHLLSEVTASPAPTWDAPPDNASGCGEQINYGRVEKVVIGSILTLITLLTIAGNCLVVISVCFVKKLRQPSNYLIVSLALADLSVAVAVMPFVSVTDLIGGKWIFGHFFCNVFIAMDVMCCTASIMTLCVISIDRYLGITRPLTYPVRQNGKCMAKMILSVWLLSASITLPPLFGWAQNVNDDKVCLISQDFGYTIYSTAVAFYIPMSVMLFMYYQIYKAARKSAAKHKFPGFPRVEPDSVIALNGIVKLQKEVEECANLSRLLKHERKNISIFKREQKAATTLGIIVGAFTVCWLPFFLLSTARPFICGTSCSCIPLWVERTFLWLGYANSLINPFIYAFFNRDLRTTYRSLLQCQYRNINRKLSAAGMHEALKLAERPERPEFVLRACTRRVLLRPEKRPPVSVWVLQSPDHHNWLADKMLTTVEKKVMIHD
# Chain of Sodium-dependent dopamine transporter (Rattus norvegicus) (P23977 whole entry): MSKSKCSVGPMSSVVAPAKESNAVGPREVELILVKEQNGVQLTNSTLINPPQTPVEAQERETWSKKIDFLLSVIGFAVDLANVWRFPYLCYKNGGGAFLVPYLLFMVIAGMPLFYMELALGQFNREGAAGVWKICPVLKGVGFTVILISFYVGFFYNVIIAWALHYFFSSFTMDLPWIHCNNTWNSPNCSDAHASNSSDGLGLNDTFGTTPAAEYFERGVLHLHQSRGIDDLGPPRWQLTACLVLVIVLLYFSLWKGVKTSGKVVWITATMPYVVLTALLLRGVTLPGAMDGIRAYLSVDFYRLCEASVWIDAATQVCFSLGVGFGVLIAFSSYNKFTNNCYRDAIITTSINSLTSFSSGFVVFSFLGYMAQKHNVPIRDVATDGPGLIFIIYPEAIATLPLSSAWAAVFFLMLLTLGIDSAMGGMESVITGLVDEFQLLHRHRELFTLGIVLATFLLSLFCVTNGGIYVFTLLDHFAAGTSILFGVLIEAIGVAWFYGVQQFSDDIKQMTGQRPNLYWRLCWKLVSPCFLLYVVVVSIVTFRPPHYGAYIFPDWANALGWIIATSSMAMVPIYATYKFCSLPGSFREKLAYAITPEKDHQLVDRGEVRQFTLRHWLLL
# Chain of 5-hydroxytryptamine receptor 2B (P41595 whole entry): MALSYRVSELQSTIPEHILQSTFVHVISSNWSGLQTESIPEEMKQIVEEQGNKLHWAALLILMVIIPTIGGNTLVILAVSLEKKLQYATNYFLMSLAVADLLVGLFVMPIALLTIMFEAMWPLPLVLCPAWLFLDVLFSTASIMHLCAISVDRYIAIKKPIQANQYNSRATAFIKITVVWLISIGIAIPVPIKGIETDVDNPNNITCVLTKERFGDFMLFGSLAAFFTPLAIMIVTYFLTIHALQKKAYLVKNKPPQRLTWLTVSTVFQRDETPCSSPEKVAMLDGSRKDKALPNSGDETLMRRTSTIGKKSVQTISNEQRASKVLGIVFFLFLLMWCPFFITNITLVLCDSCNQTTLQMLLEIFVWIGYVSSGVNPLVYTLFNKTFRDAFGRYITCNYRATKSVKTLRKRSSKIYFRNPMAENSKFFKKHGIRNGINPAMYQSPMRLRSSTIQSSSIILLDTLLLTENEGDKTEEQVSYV
structure (smiles),measurement,setting,value
c1ccc2c3c(c(OCC4CCNCC4)nc2c1)CCCN3,inhibition,[1],24%
same,inhibition,[2],96%
CCCN1CCC(COc2nc3ccccc3c3c2CCCCN3)CC1,Ki,[3],12.7 nM
same,inhibition,[1],55%
same,inhibition,[2],100%
CCCN1CCC(COc2nc3ccc(Cl)cc3c3c2CCCN3)CC1,inhibition,[1],0%
same,inhibition,[2],100%
CCCCN1CCC(COc2nc3ccc(Cl)cc3c3c2CCCN3)CC1,inhibition,[1],2%
same,inhibition,[2],100%
Cn1cc(C(=O)OCC2CCN(CCNS(C)(=O)=O)CC2)c2ccccc21,Stretches,Mus musculus [4],12.3
same,Stretches,Mus musculus [5],21.8
same,Stretches,Mus musculus [6],18.2
same,Stretches,Mus musculus [7],12.8
C=CCN1CCC(COc2nc3ccccc3c3c2CCCN3)CC1,inhibition,[1],31%
same,inhibition,[2],100%
CCCCCN1CCC(COc2nc3ccccc3c3c2CCCCN3)CC1,inhibition,[1],0%
same,inhibition,[2],100%
COC(=O)C(c1ccccc1)C1CCCCN1 (centres undefined) [METHYLPHENIDATE],Symptoms,Mus musculus [8],"Hyperactivity, irritability, stereotypy"
CN1C(C(=O)Nc2ccccn2)=C(O)c2ccccc2S1(=O)=O [PIROXICAM],Stretches,Mus musculus [9],2.4
same,Stretches,Mus musculus [5],24.6
CCCN1CCC(COc2nc3ccc(Cl)cc3c3c2CCCCN3)CC1,inhibition,[1],5%
same,inhibition,[2],91%
C#CCN1CCC(COc2nc3ccccc3c3c2CCCN3)CC1,inhibition,[1],15%
same,inhibition,[2],100%
CCCCN1CCC(COc2nc3ccccc3c3c2CCCN3)CC1,Ki,[3],10 nM
same,inhibition,[1],77%
same,inhibition,[2],100%
COc1[nH]c2ccc(F)cc2c1C(=O)OCC1CCN(CCNS(C)(=O)=O)CC1,Stretches,Mus musculus [4],11.2
same,Stretches,Mus musculus [5],20
same,Stretches,Mus musculus [6],16.5
same,Stretches,Mus musculus [7],11.5
CCN1CCC(COc2nc3ccccc3c3c2CCCN3)CC1,Ki,[3],13.1 nM
same,inhibition,[1],55%
same,inhibition,[2],100%
CCCN1CCC(COc2nc3cc(Cl)ccc3c3c2CCCCN3)CC1,inhibition,[1],0%
same,inhibition,[2],98%
CCN1CCC(COc2nc3ccccc3c3c2CCCCN3)CC1,Ki,[3],10.7 nM
same,inhibition,[1],51%
same,inhibition,[2],100%
CCCCCN1CCC(COc2nc3ccccc3c3c2CCCN3)CC1,Ki,[3],12.5 nM
same,inhibition,[1],51%
same,inhibition,[2],100%
CCCCN1CCC(COc2nc3ccc(Cl)cc3c3c2CCCCN3)CC1,inhibition,[1],0%
same,inhibition,[2],92%
CC(=O)Oc1ccccc1C(=O)O [ASPIRIN],Stretches,Mus musculus [10],8.7
same,Stretches,Mus musculus [5],25.8
CCCN1CCC(COc2nc3ccccc3c3c2CCCN3)CC1,IC50,[11],0.56 nM
same,Symptoms,Mus musculus [12],Active
same,inhibition,[13],0%
same,Stretches,Mus musculus [14],12.5
same,inhibition,[15],75%
same,IC50,[16],3.4 µM
same,inhibition,[17],0%
same,IC50,D(2) dopamine receptor,3.4 µM
same,IC50,[18],5 µM
same,inhibition,[19],13%
same,Stretches,Mus musculus [20],13.8
same,Ki,[3],2.89 nM
same,inhibition,[21],12%
same,inhibition,[22],61%
same,inhibition,[23],70%
same,inhibition,[24],23%
same,Stretches,Mus musculus [5],24.6
same,inhibition,[25],0%
same,IC50,Vasopressin V2 receptor,11 µM
same,Stretches,Mus musculus [6],19
same,IC50,Vasopressin V1b receptor,3.2 µM
same,inhibition,[26],0%
same,inhibition,[27],91%
same,inhibition,[28],0%
same,IC50,[29],9.1 µM
same,inhibition,[30],36%
same,inhibition,[31],20%
same,inhibition,[32],79%
same,inhibition,[1],70%
same,inhibition,[33],39%
same,inhibition,[2],100%
same,Symptoms,Mus musculus [34],Active
same,inhibition,[35],0%
same,inhibition,[36],17%
same,IC50,[37],200 nM
same,LD50,[38],37.5 mg/kg
same,IC50,D(1A) dopamine receptor,> 100 µM
CN1CCC(COc2nc3ccccc3c3c2CCCN3)CC1,Ki,[3],79.7 nM
same,inhibition,[1],52%
same,inhibition,[2],100%
CCCCN1CCC(COc2nc3ccccc3c3c2CCCCN3)CC1,Ki,[3],16.3 nM
same,inhibition,[1],44%
same,inhibition,[2],100%

# Reference: ChEMBL document CHEMBL1145012, “New benzo[h][1,6]naphthyridine and azepino[3,2-c]quinoline derivatives as selective antagonists of 5-HT4 receptors: binding profile and pharmacological characterization” (J Med Chem, 2003)
